In the library only some 2.2% were active in any assay of this set; here they are far more common.
Cneo AK release: causes C. neoformans cell lysis; 360,000 compounds, 0.2% hits; lysis activity, % at 15 µM; adenylate kinase release luminescence, 4 h; normalised: neutral wells 0, clomiphene wells 100;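 active = mean lysis activity across replicates of at least 80%, whatever share of replicates individually reach that level; inactive = mean lysis activity below 80%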
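Material: C. neoformans cells; Schedule: 4 h static compound exposure, 37 °C, read 1 h post-reagent; Measured by: adenylate kinase release luminescence; Read-out: signal increase indicating cell lysis; Controls: Clomiphene as positive lysis control.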
PglD DTNB: PglD (C. jejuni) enzyme inhibition; purified PglD enzyme, DTNB colorimetric CoA detection; 360,000 compounds, 0.098% hits; inhibition, % at 12.5 µM; in the data active = inhibition above about 16%, passing the limit was not always enough
CR mimetic SO: caloric restriction mimetics inhibiting age-related superoxide in yeast | S. cerevisiae aged cells, superoxide DHE fluorescence; stronger effect = lower value | superoxide response (% of plate mean), % at 10 µM | 330,000 compounds, 0.18% hits;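 active = superoxide response under a set limit, about three screen SD below normal, cut at about 65% in these data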;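 also: yeast aged for seven days with compound at 30 °C before DHE staining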
rRNA inh HTS: selective bacterial rRNA inhibition in E. coli | E. coli WT GFP vs humanized-ribosome RFP mutants, fluorescence, 24 h; stronger effect = lower value; DMSO median 0, no signal -100 | GFP signal change (wild-type ribosome), % (test concentration not listed) | 350,000 compounds, 1.6% hits | AID 720706;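 active = significant combined selectivity score with lowered wild-type GFP, culture density cut under 30%, mutant RFP and density less affected; inactive = any of these conditions unmet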
SUMO Mot1 rescue: blocks SUMOylation pathway, rescuing yeast Mot1-301 growth; S. cerevisiae Mot1-301 growth rescue, ATP luminescence, 38.5C; percent above DMSO median, 100 means doubled; AID 2716; growth rescue, % at 18.8 µM; 320,000 compounds, 1% hits;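 active = every valid replicate shows activation above 250% relative to neutral control wells; inactive = the rest, any valid replicate at or below 250%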
Numbers stand for hits; - = inactive; . = not tested or not shown.

SMILES	Cneo AK release	PglD DTNB	CR mimetic SO	rRNA inh HTS	SUMO Mot1 rescue
COc1ccc(CCN=C(N)NS(=O)(=O)c2ccc(C)c(C)c2)cc1OC	-	-	-	-	-
O=C(CSc1nnc2nnc3ccccc3n12)N1CCOCC1	-	-	-	-25	-
O=C(C[C@H]1CC[C@H]2[C@@H](COC[C@@H](O)CN2C(=O)Nc2ccc(Cl)cc2)O1)NCC1CCCCC1	-	-	.	-	.
COc1ccc(C2c3c(ncn(CCCO)c3=N)Oc3ccc4ccccc4c32)cc1 (stereo not given)	-	-	-	-47	-
CCOc1ccc2[nH]c3c(N4CCN(C(=O)c5ccco5)CC4)ncnc3c2c1	-	-	-	-36.0	-
O=C(O)c1cc(=O)c2ccccc2[nH]1	-	-	-	.	-
COc1ccc(S(=O)(=O)N(C)C[C@@H]2Oc3ccc(NS(=O)(=O)c4cn(C)cn4)cc3C(=O)N([C@H](C)CO)C[C@H]2C)cc1	.	.	.	-	.
C[C@H]1CN([C@@H](C)CO)S(=O)(=O)c2ccc(C#CC3CCCC3)cc2O[C@H]1CN(C)C(=O)Cc1ccccc1	-	-	.	-	.
O=C(COC(=O)/C=C/c1ccc(Cl)cc1)Nc1cccc(S(=O)(=O)NC2=NCCCCC2)c1	-	-	-	-20	-
CN1CCc2c(sc3c2c(=O)n(-c2cccc(Cl)c2)c2nncn32)C1	-	-	-	.	-
Cc1ccc(NC(=O)CN2CCN(c3ccccn3)CC2)cc1S(=O)(=O)N(C)C	-	-	-	-	-
CCNC(=O)C[C@@H]1C=C[C@@H](NC(=O)C2CC2)[C@@H](CO)O1	-	-	.	-	.
COCC(=O)NC[C@@H]1N[C@@H](CO)[C@H]1c1ccc(C2=CCCC2)cc1	93.3	-	.	-	.
CCN(CC)c1ccc(/C=N/NC(=O)c2ccco2)c(O)c1	.	.	-	-39	-
COc1ccc(CN(C)C[C@@H]2OCCCC[C@@H](C)Oc3ccc(NS(=O)(=O)c4c(C)noc4C)cc3C(=O)N([C@@H](C)CO)C[C@@H]2C)cc1	.	.	.	-	.
Cc1noc(C)c1NC(=O)N(C)C[C@@H]1OCCCC[C@H](C)Oc2ccc(NC(=O)CCC(F)(F)F)cc2C(=O)N([C@H](C)CO)C[C@H]1C	-	-	.	-	.
Cc1cc(/C=C2\SC(=S)NC2=O)c(C)n1-c1ccc(O)cc1	.	.	-	-24	-
O=C(c1ccco1)N1CCN(c2ncnc3c2[nH]c2ccc(Br)cc23)CC1	-	-	.	.	.
COc1ccc(NC(=O)Nc2ccc3c(c2)C(=O)N([C@H](C)CO)C[C@@H](C)[C@@H](CN(C)C(=O)CCC(F)(F)F)OCCCC[C@H](C)O3)cc1	94.6	-	.	-	.
COCCN(C(=O)COC(=O)CSc1ccccc1)c1c(N)n(Cc2ccccc2)c(=O)[nH]c1=O	.	.	-	-	355.7
CCC(=O)N1CC(=O)N2[C@H](C1)[C@H](c1ccc(C#Cc3cccnc3)cc1)[C@@H]2CO	.	.	.	-	.
CC(C)NC(=O)Nc1ccc2c(c1)C(=O)N([C@H](C)CO)C[C@@H](C)[C@H](CN(C)Cc1ccncc1)OCCCC[C@H](C)O2	.	.	.	-	.
O=[N+]([O-])c1ccccc1-c1ccc(CN2CCN(c3ccccc3)CC2)o1	-	-	-	-36	-
CC(=O)Nc1ccc2c(c1)C(=O)N(C)C[C@H](C)[C@H](CN(C)C(C)=O)O2	.	.	.	-	.
CN1c2ccc(Br)cc2[C@H]2[C@H](CCN2S(=O)(=O)c2cccc(F)c2)[C@@H]1CO	-	-	.	-	.
SMILES	Cneo AK release	PglD DTNB	CR mimetic SO	rRNA inh HTS	SUMO Mot1 rescue
CCOc1ccc(NC(=O)C(CC)n2nc(C)c3c(C)n(-c4ccccc4)nc3c2=O)cc1 (stereo not given)	-	-	-	-23	-
Nc1nc(CSc2nc3ccccc3[nH]2)nc(N2CCOCC2)n1	-	-	-	.	317
Cc1noc(C)c1NC(=O)N(C)C[C@@H]1Oc2c(NC(=O)c3cnccn3)cccc2C(=O)N([C@H](C)CO)C[C@@H]1C	-	-	.	-	.
COC(=O)c1ccccc1NC(=O)CN1CCCCCC1	-	-	-	-	-
O=C(Nc1ccccc1Cl)N1CCN(c2ccc3nnc(-c4ccc(F)cc4)n3n2)CC1	-	-	-	.	-
N#CC1=C2N=C(N)c3ccccc3N2C2=C(C(=O)CCC2)C1c1ccc(F)cc1 (stereo not given)	-	-	-	-31.6	-
CC[C@@H]1CCCCc2ccccc2[C@H](C(=O)C[C@@H](O)CC(C)=O)OC1=O	-	-	-	-	-
COc1ccc(/C=C/C(=O)Nc2ccccc2C)cc1S(=O)(=O)N1CCOCC1	.	.	-	-	-
COCC#Cc1ccc2c(c1)O[C@H](CN(C)C(=O)Nc1ccccc1F)[C@H](C)CN([C@@H](C)CO)S2(=O)=O	-	-	.	-	.
O=C(NCc1cccnc1)c1ccc([N+](=O)[O-])o1	-	-	-	-	-
C[C@H]1CN(C)C(=O)c2cc(N(C)C)ccc2O[C@@H]1CN(C)C(=O)OC(C)(C)C	.	.	.	-	.
Cc1cccc(C)c1NC(=S)N(Cc1ccccc1)Cc1cccs1	-	-	-	-21	-
COc1ccccc1-c1cn(CC[C@@H]2CC[C@@H](NC(=O)Cc3ccccn3)[C@@H](CO)O2)nn1	-	-	.	-	.
O=C(C[C@H]1C[C@H]2c3cc(NC(=O)C4CCOCC4)ccc3O[C@H]2[C@H](CO)O1)NCC1CC1	-	-	.	-	.
O=C(C[C@@H]1CC[C@H]2[C@@H](COC[C@H](O)CN2Cc2ccccc2F)O1)NC1CCC1	97	-	.	-	.
COc1ccc(C2=NS(=O)(=O)N(C)C(C(=O)N(C)Cc3ccccc3)=C2)cc1OC	-	-	-	-20	.
Cc1ccc(S(=O)(=O)Oc2ccc(/C=C(/NC(=O)c3ccccc3)C(=O)O)cc2)cc1	.	.	-	-	699.6
O=[N+]([O-])c1cccc(/C=N/n2c(-c3cccnc3)n[nH]c2=S)c1	-	-	-	.	-
COc1ccc(/C=C/C(=O)Nc2ccccc2F)cc1S(=O)(=O)N1CCOCC1	-	-	-	-20	-
COc1ccc(-c2sc(NC(C)=O)nc2-c2ccccc2)cc1	.	.	-	.	-
COCC(=O)N1C[C@H](C)[C@@H](OC)CN(C)C(=O)c2ccc(NS(C)(=O)=O)cc2OC[C@@H]1C	97.8	-	.	-	.
CC(=O)Nc1ccc2c(c1)C(=Nc1ccc(C)cc1)c1ccccc1-2	-	-	.	-22	.
